Screens (PubChem)
This is a sample that favours compounds with a hit; in the whole collection about 5.9% have one here.
KDM4C inh: inhibitors of human demethylase GASC-1 KDM4C; inhibition, % at 12.5 µM; AID 720574; 0.15% of 96,000 active; GST-KDM4C 2-372, H3K9me3 peptide, LANCE TR-FRET;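 active = mean replicate inhibition above about 25%, with at least 55% of replicates also reaching it, limit read from the data, passing the limit was not always enough; inconclusive = only one of those two conditions met; inactive = neither condition met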
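System – N-terminal GST-fused human GASC-1 (KDM4C) fragment, residues 2-372 · Input – enzyme final amount 10 nM · Technique – LANCE TR-FRET, Eu antibody, ULight-streptavidin, EDTA, ex 340 nm, em 618/671 nm · Medium – HEPES buffer, pH 7.5, plus ascorbate · Incubation – enzyme reaction 30 min, then detection 60 min, both room temperature · Reagent – H3K9me3 peptide with Fe(II)/2OG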
T cruzi growth-1: inhibitors of T. cruzi proliferation; T. cruzi beta-gal in NIH3T3, GalScreen luminescence, 90 h; inhibition, % at 8.34 µM; 5.9% of 77,000 active;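 active = mean inhibition above about 93%, with at least 55% of replicates each passing it, limit read from the data, passing the limit was not always enough; inconclusive = only one of those two conditions holds; inactive = neither condition holds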
IDH1 R132H inh: IDH1 R132H (human) inhibition; O75874; IDH1 R132H reductase, diaphorase/resazurin fluorescence, 60 min; inhibition, % at 10 µM; 0.18% of 70,000 active; in the data active = inhibition above about 34%; inconclusive = no clear call, values can overlap the other calls; inactive = below about 11%;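 also: 0% = DMSO and 100% = no enzyme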
Target sequence (O75874 whole entry R132H): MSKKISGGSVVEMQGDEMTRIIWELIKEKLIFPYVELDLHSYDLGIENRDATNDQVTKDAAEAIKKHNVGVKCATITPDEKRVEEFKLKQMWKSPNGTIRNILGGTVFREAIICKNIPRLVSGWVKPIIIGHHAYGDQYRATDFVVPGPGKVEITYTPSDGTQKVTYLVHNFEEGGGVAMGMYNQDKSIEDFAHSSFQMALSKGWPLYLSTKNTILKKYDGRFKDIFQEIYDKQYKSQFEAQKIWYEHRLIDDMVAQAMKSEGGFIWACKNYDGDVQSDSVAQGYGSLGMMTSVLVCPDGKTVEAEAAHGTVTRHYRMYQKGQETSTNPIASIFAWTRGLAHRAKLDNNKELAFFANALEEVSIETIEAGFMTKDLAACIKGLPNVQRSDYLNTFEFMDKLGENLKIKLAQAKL
Pf Dd2 growth: inhibitors of Plasmodium falciparum Dd2 growth; 2.3% of 94,000 active; activity change, % at 10 µM; P. falciparum Dd2 growth, SYBR Green, 72 h; hits give low values; in the data active = activity change below about -80%; inconclusive = no clear call, values can overlap the other calls
T cruzi growth-2: Trypanosoma cruzi proliferation inhibition; T. cruzi beta-gal in NIH3T3, GalScreen luminescence, 90 h; inhibition, % at 8.35 µM; AID 651739; 72% of 5,600 active; shares compounds with T cruzi growth-1;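 active = mean replicate inhibition above about 95% and at least 55% of replicates individually reaching it, limit read from the data; inconclusive = only one of the two criteria is met; inactive = neither criterion is met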
T cruzi growth-3: Trypanosoma cruzi proliferation inhibition; shares compounds with T cruzi growth-1; T. cruzi beta-gal in NIH3T3, GalScreen luminescence, 90 h; inhibition, % at 2.09 µM; 21% of 5,600 active; AID 651740;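 active = mean inhibition above about 95%, with at least 55% of replicates also reaching it, limit read from the data; inconclusive = meets just one of the two conditions; inactive = meets neither condition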;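 also: plate controls were neutral control median for no effect and positive control median for full effect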
NIH3T3 tox: cytotoxicity in mouse NIH/3T3 fibroblasts; shares compounds with T cruzi growth-1; NIH/3T3 viability, CellTiter-Glo ATP luminescence, 90 h; cytotoxicity (signal decrease), % at 8.35 µM; 14% of 5,600 active; AID 651742;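 active = mean signal decrease across replicates above about 35% based on untreated-well scatter, with enough replicates individually passing, limit read from the data; inconclusive = no rule stated though some were filed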;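 also: 0% = median of neutral control wells and 100% = median of positive control wells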
3T3 cytotox 2: cytotoxicity in mouse NIH/3T3 fibroblasts | 56% of 5,600 active | shares compounds with T cruzi growth-1 | inhibition, % at 24.9 µM | AID 651744 | NIH/3T3 viability, CellTiter-Glo ATP luminescence, 90 h;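 active = mean loss of cell viability signal at or above a set limit, and enough replicates individually reaching it; inconclusive = meets only the mean limit or only the replicate share; inactive = meets neither condition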;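 also: 0% = median of neutral control wells and 100% = median of positive control wells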
An asterisk follows results filed as active; u = inconclusive; x = no result given; ! = repeats disagree.

SMILES	KDM4C inh	T cruzi growth-1	IDH1 R132H inh	Pf Dd2 growth	T cruzi growth-2	T cruzi growth-3	NIH3T3 tox	3T3 cytotox 2
C[C@H]1CCCCO[C@@H](CN(C)S(=O)(=O)c2ccccc2)[C@@H](C)CN([C@@H](C)CO)C(=O)c2cc(NC(=O)Nc3ccc(C(F)(F)F)cc3)ccc2O1	0	100*	x	-83*	100*	113*	19	8
Cc1ccccc1-c1ccc2c(c1)O[C@H](CN(C)Cc1ccncc1)[C@H](C)CN([C@@H](C)CO)S2(=O)=O	2	97*	4	-55	107*	75	52*	u
Cc1ccc(-c2ccc3c(c2)O[C@@H](CN(C)C(=O)C2CCCCC2)[C@H](C)CN([C@H](C)CO)S3(=O)=O)cc1	-2	112*	x	-79	101*	87	21	107*
C[C@@H]1CN([C@@H](C)CO)S(=O)(=O)c2ccc(C3=CCCCC3)cc2O[C@@H]1CN(C)S(=O)(=O)c1ccc(F)cc1	0	120*	x	-34	98*	84	24	75*
Cc1ccccc1-c1noc(CCC(=O)Nc2ccc(Cl)cc2)n1	x	x	0	x	x	x	x	x
CN(C)C(=O)c1cccc(-c2ccc([C@H]3[C@@H](CO)N4CCCCN(Cc5cccnc5)C[C@H]34)cc2)c1	-1	u	x	3	107*	88	2	-16
Cc1ccc(S(=O)(=O)N(C)C[C@H]2OCCCC[C@@H](C)Oc3ccc(NC(=O)Nc4ccccc4)cc3C(=O)N([C@@H](C)CO)C[C@@H]2C)cc1	-1	109*	x	-83*	109*	63	18	35*
CCCNC(=O)N(C)C[C@@H]1Oc2cc(-c3ccncc3)ccc2S(=O)(=O)N([C@H](C)CO)C[C@H]1C	0	107*	-1	-1	87	76	1	13
CC(C)C(NCCC(O)c1ccc(Br)cc1)C(=O)O (stereo not given)	x	x	0	x	x	x	x	x
COc1ccc(NC(=O)CSc2nc(C)cc(=O)[nH]2)c(OC)c1	x	x	0	x	x	x	x	x
C[C@H]1CN([C@@H](C)CO)C(=O)c2cccc(NC(=O)c3nc4ccccc4s3)c2O[C@@H]1CN(C)C(=O)Nc1ccc(C(F)(F)F)cc1	0	82	x	-56	x	x	x	x
CC(Sc1nnc(-c2ccc(Br)cc2)n1-c1ccccc1)C(=O)O (stereo not given)	x	x	13	x	x	x	x	x
CCOC(=O)c1sc(NC(=O)C(C)(C)Oc2ccc(Cl)cc2)c(C#N)c1C	x	x	1	x	x	x	x	x
N#C[C@@H]1[C@@H](c2ccc(C#Cc3cccc(F)c3)cc2)[C@@H](CO)N1C(=O)C1CC1	0	89	x	-8	x	x	x	x
CCCNC(=O)C[C@H]1C[C@@H]2c3cc(NC(=O)CN(C)C)ccc3O[C@@H]2[C@H](CO)O1	3	3	0	1	x	x	x	x
CCn1c(SCC(=O)Nc2ccc3c(c2)OCCO3)nnc1-c1cccc(Cl)c1	x	x	0	x	x	x	x	x
CC(C)NC(=O)N(C)C[C@H]1OCCCC[C@@H](C)Oc2ccc(NC(=O)C3CCCCC3)cc2C(=O)N([C@H](C)CO)C[C@@H]1C	1	99*!	x	-5	-43	-41	1	10
Cc1ccccc1S(=O)(=O)N1CCCCN2[C@H](C1)[C@H](c1ccc(-c3cncnc3)cc1)[C@@H]2CO	0	102*	x	-1	100*	19	12	24
CCc1cnc(N2[C@H](C#N)[C@H](c3ccc(C#CCC4CCCC4)cc3)[C@@H]2CO)s1	-3	98*	x	-58	91	114*	-9	u
OCC1OC(OCC2OC(NCCc3ccc(O)cc3)C(O)C(O)C2O)C(O)C(O)C1O (stereo not given)	x	x	0	x	x	x	x	x
C[C@@H]1CN([C@@H](C)CO)C(=O)c2cc(N(C)C)ccc2O[C@@H](C)CCCCO[C@H]1CN(C)Cc1ccc2c(c1)OCO2	2	105*!	x	-8	22	5	9	6
CCCC#Cc1ccc([C@@H]2[C@@H](CO)N3CCCCN(Cc4ccncc4)C[C@H]23)cc1	4	109*	x	-36	98*	45	35*	67*
C[C@H]1CN([C@@H](C)CO)C(=O)c2cc(NC(=O)Nc3ccc(C(F)(F)F)cc3)ccc2O[C@H]1CN(C)S(=O)(=O)c1cccs1	0	123*	1	9	103*	57	5	85*
C[C@H]1CCCCO[C@@H](CN(C)C(=O)Nc2ccc(C(F)(F)F)cc2)[C@@H](C)CN([C@@H](C)CO)C(=O)c2cc(NC(=O)c3ccccc3)ccc2O1	-2	102*	x	-84*	108*	113*	-5	19
Cc1cccc(OCC(=O)Nc2cccc(C(=O)O)c2C)c1	x	x	-1	x	x	x	x	x
SMILES	KDM4C inh	T cruzi growth-1	IDH1 R132H inh	Pf Dd2 growth	T cruzi growth-2	T cruzi growth-3	NIH3T3 tox	3T3 cytotox 2
COc1ccc(NC(=O)Nc2ccc3c(c2)C(=O)N([C@@H](C)CO)C[C@@H](C)[C@@H](CN(C)C(=O)Nc2ccc(C(F)(F)F)cc2)OCCCC[C@@H](C)O3)cc1	-2	u	x	-56	101*	107*	8	3
C[C@@H]1CN([C@@H](C)CO)C(=O)c2cc(NC(=O)Nc3ccc(C(F)(F)F)cc3)ccc2O[C@@H](C)CCCCO[C@H]1CN(C)CC1CCCCC1	x	88	x	-60	x	x	x	x
CC(C)C#Cc1ccc2c(c1)O[C@@H](CN(C)C(=O)c1ccccc1)[C@H](C)CN([C@H](C)CO)S2(=O)=O	0	99*	0	-76	104*	46	46*	39*
C[C@H](CO)N1C[C@H](C)[C@H](CN(C)S(C)(=O)=O)Oc2c(NC(=O)CCCCCC(=O)Nc3ccccc3N)cccc2C1=O	2	x	x	28	x	x	x	x
Cc1ccc(NC(=O)C2CC(Cl)=CCC2C(=O)O)c(Br)c1 (stereo not given)	x	x	0	x	x	x	x	x
CC(C)[C@@H]1NC(=O)[C@@H](Cc2c[nH]c3ccccc23)n2c1nc1ccccc1c2=O	x	x	0	x	x	x	x	x
O=S(=O)(c1ccc(F)cc1)N1CC[C@@H]2[C@@H](CO)Nc3ccc(C#Cc4cccc(F)c4)cc3[C@@H]21	-3	x	x	-10	x	x	x	x
C[C@@H]1CCCCO[C@@H](CN(C)Cc2ccc(C(F)(F)F)cc2)[C@@H](C)CN([C@@H](C)CO)C(=O)c2cc(NS(=O)(=O)c3ccc(Cl)cc3)ccc2O1	-1	97*	x	-33	87	113*	28	102*
C[C@H](CO)N1C[C@H](C)[C@H](CN(C)Cc2ccc(F)cc2)Oc2ncc(C#Cc3ccccc3)cc2C1=O	0	u	1	-5	103*	88	12	101*
